M5 PAM – human M5 muscarinic receptor positive allosteric modulators, primary screen, CHO-K1 cells, Fluo-8 calcium fluorescence | Muscarinic acetylcholine receptor M5 (Homo sapiens), P08912 | CHO-K1 hM5, ACh EC20 PAM; 0% = ACh EC20, 100% = ACh EC100 | activation, % at 3 µM | 0.3% of 360,000 active;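 active = activation above the run cutoff, the mean activation of all test compounds plus 3 SD, cut at about 18% in these data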
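Assay system – human M5 receptor in CHO-K1 cells · Read-out – % activation, ACh-normalized · Technique – Fluo-8 calcium fluorescence · Dosing – single-point, 3 µM nominal · Incubation – Fluo-8 loading 80 min at 37 °C plus 30 min room temperature · Repeats – singlicate, one well per test compound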
M5 ag – human M5 muscarinic receptor agonists, primary screen, CHO-K1 cells, Fluo-8 calcium fluorescence; AID 624037, 2012; 0.19% of 360,000 active; activation, % at 3 µM; Muscarinic acetylcholine receptor M5 (Homo sapiens), P08912; CHO-K1 hM5 cells; 0% DMSO wells, 100% maximal acetylcholine response;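 active = activation above the run's mean over test compounds plus 3 SD, cut at about 23% in these data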;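 note: signal is peak over basal fluorescence ratio across the kinetic read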
M4 ag – human M4 muscarinic receptor agonists, primary screen, CHO-K1 cells, Fluo-8 calcium fluorescence; 0.14% of 360,000 active; activation, % at 3 µM; CHO-K1 hM4/Gqi5; vehicle 0%, full acetylcholine response 100%; Muscarinic acetylcholine receptor M4 (Homo sapiens), P08173;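 active = activation above the run mean over all test wells plus 3 SD, cut at about 32% in these data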;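 note: peak over basal fluorescence ratio per well then scaled between controls; 0% = DMSO wells and 100% = acetylcholine at EC100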
Target sequence (P08173 whole entry, looked up): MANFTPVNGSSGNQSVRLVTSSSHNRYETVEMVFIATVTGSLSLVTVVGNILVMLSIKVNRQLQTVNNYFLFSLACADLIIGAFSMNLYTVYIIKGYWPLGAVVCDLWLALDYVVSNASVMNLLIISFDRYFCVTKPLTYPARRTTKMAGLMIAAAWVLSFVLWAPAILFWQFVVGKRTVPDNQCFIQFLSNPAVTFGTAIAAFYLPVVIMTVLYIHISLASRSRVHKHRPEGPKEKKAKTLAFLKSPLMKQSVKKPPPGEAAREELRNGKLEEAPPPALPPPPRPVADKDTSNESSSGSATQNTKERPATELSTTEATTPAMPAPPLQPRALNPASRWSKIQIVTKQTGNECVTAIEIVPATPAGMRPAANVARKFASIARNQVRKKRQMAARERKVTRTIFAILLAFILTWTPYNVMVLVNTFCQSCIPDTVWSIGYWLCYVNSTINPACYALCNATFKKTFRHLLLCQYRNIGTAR
CHRM4 antagonist – human M4 muscarinic receptor antagonists, primary screen, CHO cells, Fluo-8 calcium fluorescence | inhibition, % at 3 µM | CHO-hM4 cells, ACh EC80 | AID 624125, 2012 | 0.73% of 360,000 active;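 active = inhibition above its plate's cutoff, the mean inhibition of sample wells plus 3 SD, cut at about 27% in these data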;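 note: 0% = acetylcholine EC80 with DMSO and 100% = DMSO without agonist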
M5 antag – human M5 muscarinic receptor antagonists, primary screen, CHO cells, Fluo-8 calcium fluorescence; Muscarinic acetylcholine receptor M5 (Homo sapiens), P08912; CHO-hM5 cells, ACh EC80; inhibition, % at 3 µM; 0.59% of 360,000 active;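 active = inhibition above a per-plate cutoff, the mean of that plate's test compounds plus 3 SD, cut at about 27% in these data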;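 note: 0% = acetylcholine EC80 with DMSO and 100% = DMSO without agonist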
CHRM4 PAM – human M4 muscarinic receptor positive allosteric modulators, primary screen, CHO-K1 cells, Fluo-8 calcium fluorescence; Muscarinic acetylcholine receptor M4 (Homo sapiens), P08173; CHO-K1 hM4/Gqi5, ACh EC20; 0% = ACh EC20, 100% = maximal ACh; activation, % at 3 µM; 0.4% of 360,000 active;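 active = activation above its plate's cutoff, the mean activation of sample wells plus 3 SD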
Active calls of the source: *. Compounds with a hit are over-represented: about 1.9% of the library has one in this group of screens.

SMILES | M5 PAM | M5 ag | M4 ag | CHRM4 antagonist | M5 antag | CHRM4 PAM
O=C(NCCc1ccc(Cl)cc1)C1CCCN(c2ncnc3c2nc2n3CCCCC2)C1 (stereo not drawn) | -1 | -3 | 2 | -9 | -8 | 0
NC(=O)C1CN(C(=O)c2nn(Cc3ccccc3)c(=O)c3ccccc23)c2ccccc2O1 (stereo not drawn) | -8 | 1 | 4 | -18 | 7 | 2
COCCNc1nc(NCc2ccccc2OC)c2sccc2n1 | -10 | 2 | 14 | -16 | 4 | -1
O=C(/C=C/c1cccc(Cl)c1)c1ccc([N+](=O)[O-])o1 | 0 | 11 | 5 | 29* | 22 | -5
C#C[C@]1(OC(C)=O)CCC2C3CCC4=CC(=O)CC[C@@H]4C3CC[C@@]21C (stereo partly drawn) | -17 | 27* | 13 | -9 | 3 | -7
O=C(O)c1ccc(N/N=C/c2cccc(F)c2)cc1 | -5 | 2 | 5 | -3 | 5 | 3
CC(C)N1CSC(=S)N(Cc2ccccc2)C1 | 18* | 5 | 1 | -5 | -16 | 11
Cc1ccc(C(=O)NCCNc2ncc(C(F)(F)F)cc2Cl)cc1[N+](=O)[O-] | -16 | -7 | 7 | 11 | 27* | -20
COc1cc(-c2nc3ccc(C)cn3c2NCc2ccccc2)ccc1SC1CCCCC1 | -14 | 2 | 3 | 8 | 5 | -1
C[N+](C)(C)CC(=O)N/N=C/c1c2ccccc2cc2ccccc12 | -12 | 32* | 0 | 1 | 19 | 1
CN1CCN(NC(=O)c2cc(Br)ccc2Cl)CC1 | -13 | -6 | 1 | 1 | 27* | -2
CCCCCCCCCCCCCCCC[n+]1ccccc1 | -19 | -2 | 0 | 45* | 86* | -16
O=C(Nc1nccs1)c1sc2cc(Cl)ccc2c1Cl | 23* | 1 | 1 | -12 | -3 | 25*
COc1ccc(NC(=O)C(=O)NCCCO)cc1Cl | -4 | 1 | 5 | -5 | 4 | 5
Cc1cccc(N(C)Cc2nnc(-c3cccc(Br)c3)o2)c1 | -10 | -1 | 9 | -6 | 19 | -8
COCCSc1ccccc1C(=O)Nc1ccccc1C#N | 2 | -3 | 1 | -1 | 13 | 6
COCCCn1cc(C(=O)c2cc(OC)ccc2OCC(=O)N2CCCCC2C)cc(C#N)c1=O (stereo not drawn) | -16 | 1 | 12 | 5 | 21 | -6
C=CC[C@@H](CC(=O)N[C@@H](CO)Cc1ccccc1)C(=O)N[C@@H](C)COC(=O)[C@@H](CC=C)Cc1ccc(F)cc1 | -9 | -1 | 4 | -10 | 18 | 11
CC(OC(=O)CCCN=C1NS(=O)(=O)c2ccccc21)C(=O)c1ccccc1 (stereo not drawn) | -1 | 26* | 18 | -11 | 2 | 3
COc1ccc(C2=NOC(C(=O)N3CCOCC3)C2)cc1OC (stereo not drawn) | -2 | -2 | 0 | -14 | -4 | 12
Cc1ccc2nc(C(C)(C)C)c(Cc3ccccc3C(F)(F)F)n2c1 | -9 | -5 | 0 | -8 | 5 | -10
CCCCN(C(=O)CSc1nc2ccccc2n1CC)C1CCS(=O)(=O)C1 (stereo not drawn) | 3 | 0 | 1 | 6 | 2 | 1
COCCNC(=O)C1CCCN(C(=O)/C=C/c2ccccc2)CC1 (stereo not drawn) | -4 | 1 | 1 | 2 | 8 | 1
CCN(CC(=O)Nc1ccccc1C(F)(F)F)C(=O)C1CCC1 | 1 | 2 | 1 | -3 | 1 | 5
CN1CCN(C2Cc3ccccc3Sc3ccc(Cl)cc32)CC1 (stereo not drawn) | -18 | 0 | 6 | 52* | 54* | -19
SMILES | M5 PAM | M5 ag | M4 ag | CHRM4 antagonist | M5 antag | CHRM4 PAM
CCN(CC)c1ccc(NC(=O)c2ccccn2)cc1S(=O)(=O)Nc1ccccc1OC | -11 | -2 | 0 | -1 | 10 | -8
O=[N+]([O-])c1ccc(C[n+]2ccccc2)cc1 | 16 | -3 | 0 | 3 | -8 | 25*
CCN(CC(=O)Nc1ccc2c(c1)OCCO2)C(=O)/C=C/c1cccc(OC)c1OC | 11 | 25* | 4 | -15 | -13 | 23
COc1ccc(C2/C(=C(/O)c3ccc4c(c3)CC(C)O4)C(=O)C(=O)N2CCCN2CCOCC2)cc1 (stereo not drawn) | 20* | 0 | 1 | 7 | -22 | 6
C/C(CS(=O)(=O)c1ccc(Cl)cc1)=N/NC(N)=S | 4 | 3 | 1 | -11 | -3 | 20*
COc1ccc(Cl)cc1C(=O)NCC(c1ccco1)N1CCCC1 (stereo not drawn) | -2 | -7 | 1 | 4 | 1 | -8
COc1ccccc1-c1c(C)oc2c(CN3CCCCC3C)c(O)ccc2c1=O (stereo not drawn) | 4 | -2 | 0 | 3 | -2 | -1
O=C(c1ccc(Br)o1)N1CCN(C23CC4CC(CC(C4)C2)C3)CC1 | -7 | -8 | 2 | 31* | 9 | -15
Cc1noc(C)c1COc1ccccc1C(=O)NCc1ccccc1Cl | -38 | 0 | 6 | -7 | 99* | 1
CC(OC(=O)CN1C(=O)NC2(CCCC2)C1=O)C(=O)c1ccccc1 (stereo not drawn) | -3 | 0 | 1 | -7 | 2 | 6
O=C(COC(=O)c1c[nH]c2ccccc12)Nc1ccc([N+](=O)[O-])cc1 | -3 | 2 | 5 | -7 | 3 | 5
C#Cc1ccc(CN2CCC(C(=O)Nc3ccc(Oc4ccccc4)nc3)CC2)cc1 | -5 | -1 | 12 | -3 | 5 | -6
COCC(=O)N(Cc1cc2ccc(C)cc2[nH]c1=O)c1cccc(C)c1 | 1 | 1 | 0 | -4 | -8 | -5
CCCC1OC(c2ccco2)OCC1CC (stereo not drawn) | 16 | 2 | 0 | -4 | 2 | 17
Cc1ccc2occ(/C=N/NC(=O)c3ccncc3)c(=O)c2c1 | 0 | -2 | 2 | 3 | 10 | 20*
Cc1cc2cc(CNC(=O)c3ccc(S(=O)(=O)N4CCCCC4)cc3)ccc2n1C | -8 | 2 | 6 | 16 | 0 | -7

Bioassay records from PubChem BioAssay.
